Insulin prom act = TRM-6 insulin promoter activation; TRM-6 cells, insulin promoter eGFP reporter, imaging; plate-scaled: unstimulated 0, stimulated control 100; activation, % at 2 µM; 0.81% of 130,000 active; AID 1296;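 active means activation at 2 µM above a set limit, confirmed on inspection of the cell images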;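 further: share of cells whose green reporter signal exceeds an intensity cutoff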
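Test system: human fetal islet-derived TRM-6 cells with tamoxifen-inducible insulin promoter–eGFP reporter. Compound dosing: 2 µM final, single concentration. Incubation: tamoxifen pre-incubation 15 h overnight, then compound exposure 48 h at 37 °C. Signal: fixed-cell fluorescence microscopy, eGFP plus Hoechst.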
Large screens that a line does not name were inactive. The entries come from a sample that favours hits as a whole.

O=C1CNC(=O)/C1=C/c1ccc(O)cc1	none
CCn1c(CC(=O)Nc2ccccc2)nnc1SCC(=O)Nc1ccccc1C(=O)OC	none
S=C(NC1CCCCC1)NC1CC2CCC(C1)N2Cc1ccccc1 (centres undefined)	none
O=C(COC(=O)[C@@H]1CC(O)CN1S(=O)(=O)c1ccccc1[N+](=O)[O-])Nc1ccc2ccccc2c1 (some centres undefined)	none
CCCCCCC(=O)N/N=C1\CCCc2ccccc21	none
O=c1cnnc(N/N=C/C2CC=CCC2)[nH]1 (centres undefined)	none
C=CCN1C(=O)/C(=C\c2ccc(OC(=O)c3ccco3)c(OC)c2)SC1=S	none
CC(=O)OC(C(=O)Nc1ccccc1C)C(OC(C)=O)C(OC(C)=O)C(OC(C)=O)C(=O)Nc1ccccc1C (centres undefined)	none
CCOc1nc(-c2ccccc2Cl)ccc1C#N	none
COc1ccccc1CP(=O)(c1ccccc1)c1ccccc1	none
OC1CCCN(CC(O)c2ccccc2)C1 (centres undefined)	none
Cn1c(C(=O)c2ccccc2[N+](=O)[O-])nc2ccccc21	none
CS(=O)(=O)N(CC(=O)N1CCCCCC1)Cc1ccc(Cl)cc1	none
Cc1cc(C(=O)CSc2nnc(-c3cccnc3)n2-c2ccccc2F)c(C)n1CC1CCCO1 (centres undefined)	Insulin prom act 91
Cc1ccc2c(c1)c1c(n2CC(O)Cn2nc(C)c(Br)c2C)CCCC1 (centres undefined)	Insulin prom act 83
Cc1ccc(-c2n[nH]c(=S)n2/N=C/c2ccncc2)cc1	none
CCOc1cccc(C(=O)NC2CCCCC2)c1	none
C/C(=N\NC(=O)Cc1cccn1C)c1cccs1	none
Cc1ccc(-n2ncc3c(SCc4ccccc4)ncnc32)cc1	none
O=[N+]([O-])c1ccc(N/N=C/c2ccc[nH]2)cc1	Insulin prom act 244.8
CCN(C(=O)COC(=O)/C=C/c1ccccc1)C1CCCCC1	none
CCOc1ccc(OCCN2C(=O)NC(Cc3c[nH]c4ccccc34)C2=O)cc1 (centres undefined)	Insulin prom act 533
COC(=O)c1sccc1-c1ccc(C(=O)Nc2cccc(Cl)c2)o1	Insulin prom act 80
COc1ccccc1NC(=O)C1=C(C)NC2=C(C(=O)CC(c3ccc(OC)c(OC)c3)C2)C1c1coc2ccccc2c1=O (centres undefined)	none
CC(Cc1ccccc1)C(=O)NCc1ccncc1 (centres undefined)	none
CCOC(=O)c1c(C)n2c3c(cc(C)cc13)CCC2	none
O=C(CNc1ccccc1)N/N=C/c1c[nH]c2ccccc12	none
O=C(Cn1cccc1C(=O)c1ccccc1)NCc1ccc(Cl)cc1	none
CCc1nnc(SCC(=O)Nc2ccccc2Cl)nc1CC	none
Cn1c(SCC(=O)N2CCOCC2)nc(O)cc1=O	none
CN1C(=O)CC(N2CCN(c3ccccc3)CC2)C1=O (centres undefined)	none
COc1ccc(-c2noc(CCN3C(=O)c4ccccc4C3=O)n2)cc1OC	none
COc1ccccc1NS(=O)(=O)/C=C/c1ccccc1	none
CC(C)C(NS(=O)(=O)c1cccs1)C(=O)NCc1ccc2c(c1)OCO2 (centres undefined)	Insulin prom act 162.5
COc1ccc(Cn2nnc3c(=O)[nH]c(C(=O)NCCc4ccc(F)cc4)nc32)cc1OC	none
O=C(Nc1cc(S(=O)(=O)N2CCCCC2)ccc1Cl)c1ccccc1NS(=O)(=O)c1ccc(F)cc1	Insulin prom act 525
CN(CC(=O)Nc1ccc(S(=O)(=O)N2CCCC2)cc1)CC(=O)Nc1cccc(F)c1	Insulin prom act 220
CN(Cc1ccccc1)S(=O)(=O)c1cccc(C(=O)O)c1	none
O=C(O)/C=C/C(=O)NCCc1ccccc1	Insulin prom act 321.4
COc1ccc(CCNC(=O)/C=C/C(=O)O)cc1	none
Cc1c(OCc2ccccc2)c(=O)ccn1Cc1ccc(F)cc1	none
CCc1nnc(NC(=O)C2(C)COC(c3ccc(OC)cc3)OC2)s1 (centres undefined)	none
CNc1nc(N/N=C/c2ccc([N+](=O)[O-])cc2)nc(Nc2ccccc2)n1	none
COC(=O)c1sc2nc(C)nc(SCC(=O)N3CCC(C(=O)O)CC3)c2c1C	none
COc1cccc(C(=O)Nc2nnc(-c3cccs3)s2)c1	none
O=C(NCc1ccccc1)c1ccc(CN2CCOCC2)cc1	none
O=C(/C=C/c1ccc(Cl)cc1)N1CCN(c2ncccn2)CC1	none
O=c1c2ccsc2ncn1Cc1ccccc1F	none
CCN(CC)CCn1c(N)cc(=O)[nH]c1=O	none
CCOC(=O)CSc1ncnc2c1cnn2-c1ccccc1	Insulin prom act 121
Cc1ccc(OCCOCCOc2cccc3cccnc23)c(Br)c1	none
CCCS(=O)(=O)c1ccc(COC(=O)c2ccc(NC(C)=O)cc2)cc1	none
COc1ccccc1NC(=O)CSc1nnc(-c2ccco2)n1Cc1ccco1	none
CCOCCCNc1nc2c(C)cccn2c(=O)c1/C=C1\SC(=S)N(CC(C)C)C1=O	Insulin prom act 222.6
CCOc1ccc(N2C(=O)CC(N(CCc3ccc(OC)cc3)C(=O)/C=C/C(=O)O)C2=O)cc1 (centres undefined)	none
CCOC(=O)c1c(C)cc(C)n2c1nc1ccccc12	none
Cc1cccc(-c2nc(CN3CCCC(C(=O)NC4CCC(C)CC4)C3)c(C)o2)c1 (centres undefined)	Insulin prom act 135.7
O=C(O)CCC(=O)N1CCN(c2cccc(Cl)c2)CC1	Insulin prom act 467
O=S(=O)(c1cccc(S(=O)(=O)N2CCC(Cc3ccccc3)CC2)c1)N1CCOCC1	none
Cc1ccc(Nc2nnc(SCC(=O)NCc3ccco3)s2)cc1	none
O=C(CN1CCCC1)N1c2ccccc2Sc2ccccc21	none
Cc1ccc(C=C2C(=O)c3ccccc3C2=O)s1	Insulin prom act 322
Cc1ccc(C)c(NC(=O)Cc2csc(-c3ccccc3)n2)c1	none
O=C(CCc1ccc(Oc2cc([N+](=O)[O-])cc([N+](=O)[O-])c2)cc1)NC1CCCC1	none
O=S(=O)(Nc1nc(-c2sccc2Cl)cs1)c1cc(Cl)ccc1Cl	none
CN(C)S(=O)(=O)c1ccc2oc(SCC(N)=O)nc2c1	none
CCNc1nc(C)c(CN(C(C)=O)c2ccccc2)nc1C#N	none
CC(C)c1ccc(CC(C)C2C3=C(CCCC3=O)OC3=C2C(=O)CCC3)cc1 (centres undefined)	none
O=C(Nc1nnc(CCN2CCCCC2)s1)c1ccccc1Cl	none
Cn1nc(C(=O)Nc2ccc(S(=O)(=O)N3CCCCC3)cc2)ccc1=O	none
Cc1c(OCc2ccccc2)c(=O)ccn1Cc1ccc(Cl)cc1	none
COc1ccccc1-c1c(C)oc2cc(OCC(=O)OCc3ccccc3)ccc2c1=O	none
CC1CCCN(CCCOc2ccc([N+](=O)[O-])cc2)C1 (centres undefined)	none
Cc1cc(C(=O)O)c(CSCc2cc(C(=O)O)oc2C)o1	none
Clc1ccc(OCCSc2ncccn2)cc1	none
CC(=O)c1ccc(C(=O)N2CCCC(CCC(=O)N(C)CCc3ccccn3)C2)s1 (centres undefined)	none
O=c1c2sc3ccccc3c2[nH]c(=S)n1CCN1CCOCC1	none
Cc1ccc(CN2CCN(/N=C/C=C/c3ccccc3[N+](=O)[O-])CC2)cc1	none
OCc1nc2ccccc2n1CC(O)Cn1ccc2ccccc21 (centres undefined)	Insulin prom act 91
CCN1C(=O)/C(=C\N2CCN(C)CC2)SC1=S	none
Cc1ccc(S(=O)(=O)Nc2ccc(S(=O)(=O)NC(C)(C)C)cc2)cc1	none
CCCNC(=O)c1ccc(CN2CCOCC2)cc1	Insulin prom act 294.7
O=C(CO/N=C/c1cccc([N+](=O)[O-])c1)NC1CCCCCC1	Insulin prom act 450
COc1ccc(CCNC(=O)Cn2cnc3scc(-c4ccccc4)c3c2=O)cc1OC	none
COc1ccc2c(COC(=O)CNC(=O)C34CC5CC(CC(C5)C3)C4)cc(=O)oc2c1	none
